# Results from ChEMBL document CHEMBL3352437, “Novel 3,5-bis(arylidene)-4-oxo-1-piperidinyl dimers: structure-activity relationships and potent antileukemic and antilymphoma cytotoxicity” (Eur J Med Chem, 2014).
# Legend:
# CCRF-CEM [1] = assay: Antiproliferative activity against human CEM cells after 72 hrs by coulter counting analysis; assay type: functional, cell-based
# Procedure, shortened: (§1)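 Cells exposed to a range of concentrations in RPMI 1640 at 37°C for 72 h. Surviving cells counted by Coulter counter. IC50 taken from concentration-response curves, mean ± SD of at least three independent experiments.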
# HeLa = assay: Antiproliferative activity against human HeLa cells after 72 hrs by coulter counting analysis; assay type: functional, cell-based; procedure, shortened: as §1
# L1210 = assay: Antiproliferative activity against mouse L1210 cells after 72 hrs by coulter counting analysis; assay type: functional, cell-based; conditions: L1210, 72 h
# [2] = Antiproliferative activity against human Molt4/C8 cells after 72 hrs by coulter counting analysis; assay type: functional, cell-based; conditions: MOLT-4, 72 h; procedure, shortened: as §1
# HL-60(TB) = assay: Antileukemic activity against human HL-60(TB) cells assessed as inhibition of tumor growth after 24 hrs; assay type: functional, cell-based; conditions: HL-60, 24 h
# K562 = assay: Antileukemic activity against human K562 cells assessed as inhibition of tumor growth after 24 hrs; assay type: functional, cell-based; conditions: K562, 24 h
# [3] = Cytotoxicity against human NCI60 cells assessed as inhibition of tumor growth after 24 hrs; assay type: functional, cell-based; conditions: NCI60, 24 h
# COLO 205 = assay: Cytotoxicity against human COLO205 cells assessed as inhibition of tumor growth after 24 hrs; assay type: functional, cell-based; conditions: COLO 205, 24 h
# SR = assay: Antileukemic activity against human SR cells assessed as inhibition of tumor growth after 24 hrs; assay type: functional, cell-based
# HCC 2998 = assay: Cytotoxicity against human HCC2998 cells assessed as inhibition of tumor growth after 24 hrs; assay type: functional, cell-based; conditions: HCC 2998, 24 h
# KM12 = assay: Cytotoxicity against human KM12 cells assessed as inhibition of tumor growth after 24 hrs; assay type: functional, cell-based; conditions: KM12, 24 h
# SW-620 = assay: Cytotoxicity against human SW620 cells assessed as inhibition of tumor growth after 24 hrs; assay type: functional, cell-based; conditions: SW-620, 24 h
# [4] = Antileukemic activity against human RPMI8226 cells assessed as inhibition of tumor growth after 24 hrs; assay type: functional, cell-based; conditions: rpmi-8226
# HS27 = assay: Cytotoxicity against human HS27 cells assessed as dead cells at 1 uM after 24 hrs; assay type: cell-based; conditions: hs27, 24 h
# Procedure, shortened: (§2)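 Compounds added from DMSO solutions to cells in medium (RPMI; DMEM for Hs-27 fibroblasts) and incubated 24 h at 37°C. Membrane disruption scored by propidium iodide uptake. Result is percentage of dead cells, average of three independent experiments.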
# DU-145 = assay: Cytotoxicity against human DU145 cells assessed as dead cells at 1 uM after 24 hrs; assay type: functional
# Procedure, shortened: (§3)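 Dienones added as DMSO solutions to cells in RPMI medium and incubated 24 h at 37°C. Cytotoxicity was scored as cell-membrane disruption by propidium iodide staining and expressed as percentage of dead cells, averaged over three independent experiments.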
# LAPC4 = assay: Cytotoxicity against human LAPC4 cells assessed as dead cells at 1 uM after 24 hrs; assay type: functional; procedure, shortened: as §3
# [5] = Cytotoxicity against human NALM6 cells assessed as dead cells at 1 uM after 24 hrs; assay type: functional, NALM-6; procedure, shortened: as §3
# [6] = Cytotoxicity against human HCT15 cells assessed as inhibition of tumor growth after 24 hrs; assay type: functional, cell-based; conditions: HCT-15, 24 h
# YT = assay: Cytotoxicity against human YT cells assessed as dead cells at 1 uM after 24 hrs; assay type: functional; procedure, shortened: as §3
# Jurkat = assay: Cytotoxicity against human Jurkat cells assessed as dead cells at 1 uM after 24 hrs; assay type: functional; procedure, shortened: as §3
# EL4 = assay: Cytotoxicity against mouse EL4 cells assessed as dead cells at 1 uM after 24 hrs; assay type: functional; procedure, shortened: as §3
# CCRF-CEM [7] = assay: Cytotoxicity against human CEM cells assessed as dead cells at 1 uM after 24 hrs; assay type: functional; procedure, shortened: as §3
# [8] = Cytotoxicity against human HuT-102 cells assessed as dead cells at 1 uM after 24 hrs; assay type: functional; procedure, shortened: as §3
# Raji = assay: Cytotoxicity against human Raji cells assessed as dead cells at 1 uM after 24 hrs; assay type: functional; procedure, shortened: as §3
# Ramos = assay: Cytotoxicity against human Ramos cells assessed as dead cells at 1 uM after 24 hrs; assay type: functional; procedure, shortened: as §3
# MCF7 = assay: Cytotoxicity against human MCF7 cells assessed as dead cells at 1 uM after 24 hrs; assay type: functional; procedure, shortened: as §3
# HCC70 = assay: Cytotoxicity against human HCC70 cells assessed as dead cells at 1 uM after 24 hrs; assay type: functional; procedure, shortened: as §3
# [9] = Cytotoxicity against human MCF10A cells assessed as dead cells at 1 uM after 24 hrs; assay type: cell-based; conditions: mcf-10a; procedure, shortened: as §2
# [10] = Cytotoxicity against human MOLT3 cells assessed as dead cells at 1 uM after 24 hrs; assay type: functional, MOLT-3; procedure, shortened: as §3
# BJAB = assay: Cytotoxicity against human BJAB cells assessed as dead cells at 1 uM after 24 hrs; assay type: functional; procedure, shortened: as §3
# [11] = Cytotoxicity against human 22Rvl cells assessed as dead cells at 1 uM after 24 hrs; assay type: functional; procedure, shortened: as §3
# [12] = Cytotoxicity against human SupT1 cells assessed as dead cells at 1 uM after 24 hrs; assay type: functional, SUP-T1; procedure, shortened: as §3
# [13] = Cytotoxicity against human MDA231 cells assessed as dead cells at 1 uM after 24 hrs; assay type: functional, MDA-MB-231; procedure, shortened: as §3
Structure (SMILES),IC50 (CCRF-CEM [1]),IC50 (HeLa),IC50 (L1210),IC50 [2],IC50 (HL-60(TB)),IC50 (K562),IC50 [3],IC50 (COLO 205),IC50 (SR),IC50 (HCC 2998),IC50 (KM12),IC50 (SW-620),IC50 [4],Activity (HS27),Activity (LAPC4),Activity [5],IC50 [6],Activity (YT),Activity (Jurkat),Activity (EL4),other results
CN(C)c1ccc(/C=C2\CN(C(=O)C(=O)N3C/C(=C\c4ccc(N(C)C)cc4)C(=O)/C(=C/c4ccc(N(C)C)cc4)C3)C/C(=C\c3ccc(N(C)C)cc3)C2=O)cc1,276 µM,> 500 µM,297 µM,437 µM,–,–,–,–,–,–,–,–,–,–,–,–,–,–,–,–,–
N[C@@H](Cc1ccc(N(CCCl)CCCl)cc1)C(=O)O [MELPHALAN],1.44 µM,1.7 µM,4.85 µM,2.81 µM,0.38 µM,195 µM,19.1 µM,32.4 µM,3.24 µM,52.5 µM,57.5 µM,26.9 µM,28.2 µM,–,–,–,–,–,–,–,–
O=C1/C(=C/c2ccc(Cl)cc2)CN(C(=O)C(=O)N2C/C(=C\c3ccc(Cl)cc3)C(=O)/C(=C/c3ccc(Cl)cc3)C2)C/C1=C\c1ccc(Cl)cc1,0.793 µM,0.649 µM,0.547 µM,0.294 µM,0.19 µM,0.13 µM,0.22 µM,0.16 µM,0.02 µM,0.31 µM,0.21 µM,0.18 µM,0.05 µM,0%,27%,59%,0.14 µM,21.5%,78.5%,52.5%,Activity (DU-145): 33.1%; Activity (CCRF-CEM [7]): 59.9%; Activity [8]: 31.4%; Activity (Raji): 35.7%; Activity (Ramos): 82.9%; Activity (MCF7): 17.8%; Activity (HCC70): 8.4%; Activity [9]: 2.2%; Activity [10]: 0.4%; Activity (BJAB): 43.1%; Activity [11]: 13.6%; Activity [12]: 18.1%; Activity [13]: 10%
O=C1/C(=C/c2ccccc2)CN(C(=O)C(=O)N2C/C(=C\c3ccccc3)C(=O)/C(=C/c3ccccc3)C2)C/C1=C\c1ccccc1,0.75 µM,1 µM,4.46 µM,0.462 µM,–,–,0.31 µM,–,0.02 µM,–,–,–,0.03 µM,–,–,–,0.3 µM,–,–,–,–
O=C1/C(=C\c2ccc(O)cc2)CN(C(=O)CC(=O)N2C/C(=C\c3ccc(O)cc3)C(=O)/C(=C/c3ccc(O)cc3)C2)C/C1=C\c1ccc(O)cc1,–,–,–,–,1.74 µM,0.53 µM,1.66 µM,1.66 µM,0.46 µM,1.74 µM,0.69 µM,0.76 µM,0.35 µM,–,–,–,1.17 µM,–,–,–,–
COc1cc(/C=C/C(=O)CC(=O)/C=C/c2ccc(O)c(OC)c2)ccc1O [CURCUMIN],8.16 µM,21.2 µM,15.1 µM,6.46 µM,–,–,–,–,–,–,–,–,–,–,–,–,–,–,–,–,–
O=C1/C(=C\c2ccccc2)CN(CCCN2C/C(=C\c3ccccc3)C(=O)/C(=C/c3ccccc3)C2)C/C1=C\c1ccccc1,2.52 µM,5.54 µM,2.98 µM,1.45 µM,0.25 µM,0.04 µM,0.19 µM,0.19 µM,0.04 µM,0.18 µM,0.16 µM,0.06 µM,0.04 µM,2.9%,5.7%,49.2%,0.2 µM,6.6%,76.3%,65.3%,Activity (CCRF-CEM [7]): 64.5%; Activity [8]: 10%; Activity (Raji): 31.9%; Activity (Ramos): 82.1%; Activity (MCF7): 43.5%; Activity (HCC70): 4.3%; Activity [9]: 19.4%; Activity [10]: 27.4%; Activity (BJAB): 39.4%; Activity [11]: 1.7%; Activity [12]: 21.2%; Activity [13]: 20.1%
O=c1[nH]cc(F)c(=O)[nH]1 [FLUOROURACIL],–,–,–,–,–,–,29.5 µM,–,–,–,–,–,3.55 µM,–,–,–,–,–,–,–,–
Cc1ccc(/C=C2\CN(C(=O)C(=O)N3C/C(=C\c4ccc(C)cc4)C(=O)/C(=C/c4ccc(C)cc4)C3)C/C(=C\c3ccc(C)cc3)C2=O)cc1,7.72 µM,3.79 µM,9.09 µM,1.66 µM,–,–,–,–,–,–,–,–,–,12%,2.4%,59.5%,–,20.1%,80.7%,43.5%,Activity (DU-145): 26%; Activity (CCRF-CEM [7]): 68.4%; Activity [8]: 13.9%; Activity (Raji): 41.5%; Activity (Ramos): 84.4%; Activity (MCF7): 0%; Activity (HCC70): 11.9%; Activity [9]: 9.3%; Activity [10]: 0.8%; Activity (BJAB): 41.5%; Activity [11]: 16.2%; Activity [12]: 18.8%; Activity [13]: 9.3%
COc1ccc(/C=C2\CN(C(=O)C(=O)N3C/C(=C\c4ccc(OC)cc4)C(=O)/C(=C/c4ccc(OC)cc4)C3)C/C(=C\c3ccc(OC)cc3)C2=O)cc1,95.1 µM,59.9 µM,202 µM,33.1 µM,–,–,–,–,–,–,–,–,–,0.6%,1.9%,62.6%,–,5.8%,72%,71.7%,Activity (DU-145): 11.4%; Activity (CCRF-CEM [7]): 71.9%; Activity [8]: 6.7%; Activity (Raji): 69.1%; Activity (Ramos): 53.7%; Activity (MCF7): 16.2%; Activity (HCC70): 14.7%; Activity [9]: 9.9%; Activity [10]: 49.6%; Activity (BJAB): 45.8%; Activity [11]: 0%; Activity [12]: 15.2%; Activity [13]: 0.6%
O=C1/C(=C\c2ccc(Cl)c(Cl)c2)CN(C(=O)CC(=O)N2C/C(=C\c3ccc(Cl)c(Cl)c3)C(=O)/C(=C/c3ccc(Cl)c(Cl)c3)C2)C/C1=C\c1ccc(Cl)c(Cl)c1,49.9 µM,39.8 µM,30.4 µM,23.5 µM,–,–,–,–,–,–,–,–,–,–,–,–,–,–,–,–,–
O=C1/C(=C\c2ccc(F)cc2)CN(C(=O)CC(=O)N2C/C(=C\c3ccc(F)cc3)C(=O)/C(=C/c3ccc(F)cc3)C2)C/C1=C\c1ccc(F)cc1,2.75 µM,5.61 µM,11 µM,1.58 µM,–,–,–,–,–,–,–,–,–,0.3%,11.1%,51.9%,–,19.2%,87.1%,47.7%,Activity (DU-145): 38.4%; Activity (CCRF-CEM [7]): 92.4%; Activity [8]: 58.5%; Activity (Raji): 35.3%; Activity (Ramos): 78.6%; Activity (MCF7): 0.2%; Activity (HCC70): 3.1%; Activity [9]: 7%; Activity [10]: 2.6%; Activity (BJAB): 61.2%; Activity [11]: 18.8%; Activity [12]: 24.9%; Activity [13]: 0.4%
O=C1/C(=C\c2ccccc2)CN(C(=O)CC(=O)N2C/C(=C\c3ccccc3)C(=O)/C(=C/c3ccccc3)C2)C/C1=C\c1ccccc1,0.201 µM,0.91 µM,1.23 µM,0.073 µM,0.29 µM,0.05 µM,0.24 µM,0.16 µM,0.03 µM,0.17 µM,0.13 µM,0.05 µM,0.13 µM,–,–,–,0.17 µM,–,–,–,–
COc1ccc(/C=C2/CN(C(=O)CC(=O)N3C/C(=C\c4ccc(OC)cc4)C(=O)/C(=C/c4ccc(OC)cc4)C3)C/C(=C\c3ccc(OC)cc3)C2=O)cc1,369 µM,219 µM,> 500 µM,449 µM,–,–,–,–,–,–,–,–,–,–,–,–,–,–,–,–,–
